Test results published in article PMC3501683 (ACS medicinal chemistry letters, 2012).
“Also recorded” adds a separate entry of the source.

Legend:
[1] = target: LasB (Pseudomonas aeruginosa, UniProt P14756); experiment: LasB fluorescence assay based on a LasB-cleavable FRET peptide substrate; format: biochemical; conditions: for less potent than 8a and 8b in the in vitro LasB assay: relative to 8a and 8b; for improvement in potency: relative to fragment hits 3 and 4
[2] = target: secreted LasB (Pseudomonas aeruginosa, UniProt Q02RJ6); experiment: bacterial P. aeruginosa elastase assays; format: cell-based
[3] = tested on: P. aeruginosa strain PA14; experiment: swarming assay on swarm agar plates; format: cell-based, Pseudomonas aeruginosa; conditions: for swarming inhibition: data not shown; for effect on swarming: 25 μM, 16 h at 30 °C, versus DMSO-treated control
Summary of the method: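 Test compound was added to the swarm agar at 25 μM, and P. aeruginosa PA14 was grown on these plates for 16 h at 30 °C. Swarm morphology was compared visually with plates containing DMSO as the vehicle control.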

[4] = stability studies in bacterial culture medium; format: physicochemical; conditions: 48 h period

LasB, sequence (P14756 198-498): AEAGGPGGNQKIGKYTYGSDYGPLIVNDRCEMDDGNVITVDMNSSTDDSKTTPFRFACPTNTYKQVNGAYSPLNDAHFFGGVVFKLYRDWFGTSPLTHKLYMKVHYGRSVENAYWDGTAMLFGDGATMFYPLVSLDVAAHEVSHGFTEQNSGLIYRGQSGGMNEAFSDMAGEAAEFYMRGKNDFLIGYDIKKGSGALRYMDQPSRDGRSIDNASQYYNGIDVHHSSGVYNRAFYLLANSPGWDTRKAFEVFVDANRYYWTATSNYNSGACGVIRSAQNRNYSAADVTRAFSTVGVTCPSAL
secreted LasB, sequence (Q02RJ6 198-498): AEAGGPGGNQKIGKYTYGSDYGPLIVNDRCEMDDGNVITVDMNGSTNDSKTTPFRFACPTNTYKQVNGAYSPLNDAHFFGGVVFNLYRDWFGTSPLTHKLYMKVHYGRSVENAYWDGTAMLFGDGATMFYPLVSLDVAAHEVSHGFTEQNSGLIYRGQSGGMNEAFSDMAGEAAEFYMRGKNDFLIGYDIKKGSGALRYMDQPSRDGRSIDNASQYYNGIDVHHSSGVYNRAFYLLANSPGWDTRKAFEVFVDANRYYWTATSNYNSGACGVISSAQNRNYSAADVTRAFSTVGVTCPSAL

O=C(Cc1ccccc1)NO [Compound 1]
less potent than 8a and 8b in the in vitro LasB assay [1]: ~ 5 fold | antagonism in bacterial P. aeruginosa elastase assays (secreted LasB inhibition) [2]: no secreted LasB inhibition; also recorded: no antagonism | swarming inhibition [3]: no swarming inhibition | stability in bacterial culture medium [4]: hydrolytic instability

O=C(Cc1cccc(F)c1)NO [Compound 2]
less potent than 8a and 8b in the in vitro LasB assay [1]: ~ 5 fold | antagonism in bacterial P. aeruginosa elastase assays (secreted LasB inhibition) [2]: no secreted LasB inhibition; also recorded: no antagonism | swarming inhibition [3]: no swarming inhibition | stability in bacterial culture medium [4]: hydrolytic instability

Cc1c(O)c(=S)ccn1Cc1ccc(-c2ccc(F)c(F)c2)cc1 [Compound 8a]
improvement in potency [1]: ~ 30 fold | effect on swarming [3]: almost completely abolished swarming | stability in bacterial culture medium [4]: no detectable S-oxidation or decomposition

Cc1c(O)c(=S)ccn1Cc1ccc(-c2ccccc2)cc1 [Compound 8b]
improvement in potency [1]: ~ 30 fold | effect on swarming [3]: almost completely abolished swarming | stability in bacterial culture medium [4]: no detectable S-oxidation or decomposition
